Source: ChEMBL document CHEMBL3259717, “Synthetic calanolides with bactericidal activity against replicating and nonreplicating Mycobacterium tuberculosis” (J Med Chem, 2014)
≈ marks a conversion by molar mass, not a printed value.

Columns and labels:
[1] = Selectivity index, ratio of LD50 for human HepG2 cells to MIC90 for replicating form of Mycobacterium tuberculosis H37Rv; type: toxicity, cell-based; settings: read-out: Selectivity Index
Outline: (§1)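 HepG2 in DMEM with 10% FBS, pyruvate, glutamine, HEPES and nonessential amino acids, seeded 3000 cells/well in 384-well plates. Compound for 2 days at 1% final DMSO. ATP read by CellTiter-Glo luminescence. LD50 = 50% drop in ATP signal vs DMSO. SI = LD50/MIC90 against replicating Mtb.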

[2] = test system: Mycobacterium tuberculosis; assay: Antibacterial activity against replicating form of wild type Mycobacterium tuberculosis H37Rv assessed as growth inhibition after 7 days by high-throughput screening assay; type: functional; settings: 168 h
Outline: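 Wild-type H37Rv in 7H9 with glycerol, tyloxapol, ADN, in 96-well plates. Set up as the 384-well screen: OD580 0.01 start, compound in DMSO, 7 days at 37 °C, 20% O2, 5% CO2. OD580 read; MIC90 = 90% growth inhibition vs DMSO control.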

[3] = test system: Mycobacterium tuberculosis; assay: Antibacterial activity against non-replicating form of wild type Mycobacterium tuberculosis H37Rv assessed as growth inhibition after 3 days by high-throughput screening assay; type: functional; settings: 72 h
[4] = Cytotoxicity against human HepG2 cells assessed as decrease in ATP signal after 2 days by CellTiter-Glo assay; type: cell-based; settings: read-out: LD50; outline: as §1
[5] = test system: Mycobacterium tuberculosis; assay: Bactericidal activity against wild type Mycobacterium tuberculosis H37Rv infected in IFN-gamma-stimulated primary human monocyte-derived macrophages assessed as reduction of log10CFU incubated for 7 days followed by compound washout measured after 3 weeks; type: functional
Outline: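 Monocytes from healthy donors isolated by CD14 selection. Differentiated 2 weeks in 40% human plasma with 0.5 ng/mL GM-CSF and TNF-alpha, 10% O2. Then 5 ng/mL IFN-gamma overnight, infected with wild-type Mtb at MOI 0.1. Compound added at 24 h, 1% DMSO final, 7 days. Viability inspected visually; lysed in 0.55% Triton-X and plated on 7H11/OADC for CFU.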

[6] = Genotoxicity in mouse lymphoma cells; type: toxicity, cell-based
[7] = test system: Mycobacterium tuberculosis; assay: Antibacterial activity against replicating form of Mycobacterium tuberculosis MC2 6220 assessed as growth inhibition after 7 days by high-throughput screening assay; type: functional; settings: MC2 6220, 168 h
Outline: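 Attenuated Mtb mc26220 ΔpanCDΔlysA in 7H9 with glycerol, tyloxapol, OADC, casein amino acids, 240 μg/mL L-lysine, 24 μg/mL pantothenate. Mid-log cells diluted to OD580 0.01 in 384-well plates, compound in DMSO, 7 days at 37 °C, 20% O2, 5% CO2. OD580 read; MIC90 = 90% growth inhibition vs DMSO.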

[8] = test system: Mycobacterium tuberculosis; assay: Antibacterial activity against non-replicating form of Mycobacterium tuberculosis MC2 6220 assessed as growth inhibition after 3 days by high-throughput screening assay; type: functional; settings: MC2 6220, 72 h
Outline: (§2)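 Log-phase mc26220 washed in PBS/tyloxapol, resuspended in Sauton's-based NR medium (butyrate, 0.5 mM NaNO2, pH 5.0) at OD580 0.1. Compound exposure 3 days at 37 °C, 1% O2, 5% CO2. Then R medium added (5-fold dilution), 7 days outgrowth at 20% O2. OD580 read; MIC90 = 90% inhibition vs DMSO.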

[9] = Selectivity index, ratio of LD50 for human HepG2 cells to MIC90 for replicating form of Mycobacterium tuberculosis mc'2 6220; type: toxicity, cell-based; settings: read-out: Selectivity Index; outline: as §1
[10] = test system: Mycobacterium tuberculosis; assay: Antibacterial activity against non-replicating form of Mycobacterium tuberculosis MC2 6220 assessed as growth inhibition after 7 days by high-throughput screening assay; type: functional; settings: MC2 6220, 168 h; outline: as §2

SMILES	selectivity ratio [1]	MIC90 [2]	MIC90 [3]	CC50 at 48 h [4]	log10cfu [5]	Activity [6]	MIC90 [7]	MIC90 [8]	selectivity ratio [9]	MIC90 [10]
CCCc1cc(=O)oc2c1c(OCc1ccc(F)cc1)cc1oc([N+](=O)[O-])cc12	> 160	0.6 µg/mL (≈ 1.51 µM)	3 µg/mL (≈ 7.55 µM)	> 100 µg/mL	1	Non-toxic	–	–	–	–
Cc1c(F)c(=O)oc2c1c1c(c3oc([N+](=O)[O-])cc32)C=CC(C)(C)O1	–	–	–	> 50 µg/mL	–	–	< 0.1 µg/mL	0.2 µg/mL (≈ 0.579 µM)	> 510	–
Cc1c(F)c(=O)oc2c1c1c(c3oc([N+](=O)[O-])cc32)CCC(C)(C)O1	–	–	–	> 50 µg/mL	–	–	0.8 µg/mL (≈ 2.3 µM)	2 µg/mL (≈ 5.76 µM)	> 64	–
CC1(C)C=Cc2c(c3c(CN4CCOCC4)cc(=O)oc3c3cc([N+](=O)[O-])oc23)O1	–	–	–	1 µg/mL (≈ 2.42 µM)	–	–	< 0.2 µg/mL	< 0.2 µg/mL	> 5	–
CC1(C)CCc2c3c(c4oc(=O)c5c(c4c2O1)CCC5)[C@H](O)[C@@H]([N+](=O)[O-])O3	–	–	–	25 µg/mL (≈ 67 µM)	–	–	0.2 µg/mL (≈ 0.536 µM)	0.4 µg/mL (≈ 1.07 µM)	128	–
CCCc1cc(=O)oc2cc(OCC=C(C)C)c3c(c12)OC(C)(C)C=C3	–	–	–	> 18 µg/mL	–	–	> 18 µg/mL	> 18 µg/mL	–	2 µg/mL (≈ 5.64 µM)
CCCc1cc(=O)oc2cc(N3CCN(C(=O)C(C)CC)CC3)c3c(c12)OC(C)(C)C=C3 (configuration not stated)	–	–	–	22 µg/mL (≈ 50.2 µM)	–	–	> 22 µg/mL	> 22 µg/mL	< 1	–
CCCc1cc(=O)oc2c3c(cc(OCCN4CCOCC4)c12)O[C@H]([N+](=O)[O-])[C@H]3C(C)C (racemic)	–	–	–	> 22 µg/mL	–	–	22 µg/mL (≈ 49.3 µM)	> 22 µg/mL	> 1	–
CCCc1cc(=O)oc2c3c(cc(OCCN4CCOCC4)c12)OC(C)([N+](=O)[O-])C3O (racemic)	–	–	–	> 100 µg/mL	–	–	100 µg/mL (≈ 230 µM)	100 µg/mL (≈ 230 µM)	> 1	–
CCCc1cc(=O)oc2c1c(OCCN1CCOCC1)cc1oc([N+](=O)[O-])c(C(C)C)c12	–	–	–	22 µg/mL (≈ 49.5 µM)	–	–	> 22 µg/mL	> 22 µg/mL	< 1	–
Cc1cc(=O)oc2c1c1c(c3oc([N+](=O)[O-])cc32)C=CC(C)(C)O1	16	0.08 µg/mL (≈ 0.244 µM)	0.2 µg/mL (≈ 0.611 µM)	1 µg/mL (≈ 3.06 µM)	–	–	–	–	–	–
O=[N+]([O-])C1Cc2ccccc2O1 (configuration not stated)	–	–	–	3 µg/mL (≈ 18.2 µM)	–	–	0.4 µg/mL (≈ 2.42 µM)	0.4 µg/mL (≈ 2.42 µM)	6	–
CCCc1cc(=O)oc2cc(OCCN3CCCCC3)c3c(c12)OC(C)(C)C=C3	–	–	–	> 20 µg/mL	–	–	> 20 µg/mL	> 20 µg/mL	–	7 µg/mL (≈ 17.6 µM)
CCCc1cc(=O)oc2c3c(cc(OCCN4CCOCC4)c12)O[C@@H]([N+](=O)[O-])[C@@H]3O	10	0.08 µg/mL (≈ 0.19 µM)	0.08 µg/mL (≈ 0.19 µM)	0.8 µg/mL (≈ 1.9 µM)	–	–	–	–	–	–
CCc1c(F)c(=O)oc2c1c1c(c3oc([N+](=O)[O-])cc32)C=CC(C)(C)O1	> 40	0.6 µg/mL (≈ 1.67 µM)	1 µg/mL (≈ 2.78 µM)	> 25 µg/mL	–	–	–	–	–	–
CCCc1cc(=O)oc2c1c(OC)cc1oc([N+](=O)[O-])cc12	–	–	–	0.3 µg/mL (≈ 0.989 µM)	–	–	< 0.2 µg/mL	< 0.2 µg/mL	> 2	–
CCCc1cc(=O)oc2c3c(c4c(c12)OC(C)(C)C=C4)O[C@H]([N+](=O)[O-])[C@H]3O (relative stereo)	–	–	–	3 µg/mL (≈ 8.04 µM)	–	–	< 0.2 µg/mL	< 0.2 µg/mL	> 11	–
CCCc1cc(=O)oc2c1c(OCCN1CCOCC1)cc1oc([N+](=O)[O-])c(COC(C)=O)c12	–	–	–	< 0.3 µg/mL	–	–	1 µg/mL (≈ 2.11 µM)	3 µg/mL (≈ 6.32 µM)	< 0.3	–
CN1CCN(Cc2cc(=O)oc3c2c2c(c4oc([N+](=O)[O-])cc43)C=CC(C)(C)O2)CC1	31	0.08 µg/mL (≈ 0.188 µM)	0.3 µg/mL (≈ 0.705 µM)	3 µg/mL (≈ 7.05 µM)	–	–	–	–	–	–
Cc1c(F)c(=O)oc2c3c(c4c(c12)OC(C)(C)CC4)O[C@H]([N+](=O)[O-])[C@H]3O (relative stereo)	–	–	–	13 µg/mL (≈ 35.6 µM)	–	–	< 0.1 µg/mL	< 0.1 µg/mL	> 128	–
